Test results published in ChEMBL document CHEMBL4325827, “Bifidenone: Structure-Activity Relationship and Advanced Preclinical Candidate” (J Med Chem, 2018).
Active and inactive are the calls of the source. The rule behind the calls is not given here.

Key:
[1] = Toxicity in Crl:NU(NCr)-Foxn1 nu mouse xenografted with human LOX-IMVI cells assessed as maximum body weight loss at 30 mg/kg, ip qd administered for 7 consecutive days measured after 5 days post dose relative to control; assay type: organism-based; conditions: in vivo, 120 h
In short: (§1)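 Female athymic nude mice bearing subcutaneous xenografts, started from cultured cells (NCI-H460, Calu-6, NCI-H69, LOX-IMVI) or from serially passaged tumour fragments (NCI-H522). Mice were grouped into vehicle and treatment arms at tumour volumes of about 75-200 mm3. Dosing was ip at 5-10 mL/kg in 22% ethanol, 38% PEG400, 40% 20 mM Na citrate pH 5.0. Caliper volumes were taken as (length × width2)/2. Treated and control delta weights were median tumour weight minus staging-day median.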

NCI/ADR-RES [2] = test: Potency index, ratio of paclitaxel IC50 to compound IC50 for taxane-resistant human NCI/ADR-RES cells after 72 hrs by CellTiter 96 aqueous nonradioactive cell proliferation assay; assay type: functional
NCI-H460 = test: Antiproliferative activity against human NCI-H460 cells after 72 hrs by CellTiter 96 aqueous nonradioactive cell proliferation assay; assay type: functional, cell-based; conditions: NCI-H460, 72 h
In short: (§2)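 Antiproliferation in cultured tumour cells, at least 3 replicate wells per concentration per experiment. NCI-H460 came from ATCC. M14, NCI/ADR-RES, OVCAR-4, HCT-15, ACHN and SF-295 came from the National Cancer Institute. IC50 reported from single experiments where no SD is given.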

ACHN = test: Antiproliferative activity against taxane-resistant human ACHN cells after 72 hrs by CellTiter 96 aqueous nonradioactive cell proliferation assay; assay type: functional, cell-based; in short: as §2
[3] = Toxicity in Crl:NU(NCr)-Foxn1 nu mouse xenografted with human […] cells assessed as maximum body weight loss at 40 mg/kg, ip qd administered for 3 consecutive days followed by 2 days of rest for 3 cycles measured after 7 days post dose relative to control; assay type: organism-based; conditions: in vivo, 168 h; in short: as §1
[4] = Toxicity in Crl:NU(NCr)-Foxn1 nu mouse xenografted with human […] cells assessed as maximum body weight loss at 60 mg/kg, ip qd administered for 3 consecutive days followed by 2 days of rest for 3 cycles measured after 3 days post dose relative to control; assay type: organism-based; conditions: in vivo, 72 h; in short: as §1
[5] = Toxicity in Crl:NU(NCr)-Foxn1 nu mouse xenografted with human […] cells assessed as maximum body weight loss at 50 mg/kg, ip qd administered for 3 consecutive days followed by 2 days of rest for 3 cycles measured after 7 days post dose relative to control; assay type: organism-based; conditions: in vivo, 168 h; in short: as §1
Calu-6 = test: (§3) Antitumor activity against human Calu6 cells xenografted in Crl:NU(NCr)-Foxn1 nu mouse assessed as tumor growth inhibition at 50 mg/kg, ip qd administered for 3 consecutive days followed by 2 days of rest for 4 cycles relative to control; assay type: functional; conditions: Calu-6, ip, 48 h, read-out: TGI; in short: as §1
UO-31 [6] = test: Antiproliferative activity against taxane-resistant human UO31 cells after 72 hrs by CellTiter 96 aqueous nonradioactive cell proliferation assay; assay type: functional, cell-based; conditions: UO-31, 72 h
[7] = Toxicity in Crl:NU(NCr)-Foxn1 nu mouse xenografted with human NCI-H460 cells assessed as maximum body weight loss at 40 mg/kg, ip qd administered for 3 consecutive days followed by 2 days of rest for 3 cycles measured after 7 days post dose relative to control; assay type: organism-based; conditions: in vivo, 168 h; in short: as §1
UO-31 [8] = test: Potency index, ratio of paclitaxel IC50 to compound IC50 for taxane-resistant human UO31 cells after 72 hrs by CellTiter 96 aqueous nonradioactive cell proliferation assay; assay type: functional
LOX IMVI = test: Antitumor activity against human LOXIMVI cells xenografted in Crl:NU(NCr)-Foxn1 nu mouse assessed as tumor growth inhibition at 30 mg/kg, ip qd relative to control; conditions: read-out: TGI
HCT-15 = test: Antiproliferative activity against taxane-resistant human HCT15 cells after 72 hrs by CellTiter 96 aqueous nonradioactive cell proliferation assay; assay type: functional, cell-based; conditions: HCT-15, 72 h; in short: as §2
NCI-H69 = test: as §3, with “NCI-H69” for “Calu6”, “60 mg/kg, ip dosed on day 1 followed by 4 days rest and subsequently dosed at 60” for “50”, “2” for “4”; assay type: functional; conditions: read-out: TGI; in short: as §1
[9] = Toxicity in Crl:NU(NCr)-Foxn1 nu mouse xenografted with human NCI-H69 cells assessed as mortality at 70 mg/kg, ip dosed on day 1 followed by 4 days rest and subsequently dosed at 70 mg/kg, ip qd administered for 3 consecutive days followed by 2 days of rest for 2 cycles; assay type: organism-based; conditions: in vivo
In short: (§4)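 Female athymic nude mice bearing subcutaneous xenografts started from cultured human tumor cells. Mice were split into vehicle and treatment groups once tumors reached about 75-200 mm3. Dosing was ip at 5-10 mL/kg in 22% ethanol, 38% PEG400, 40% 20 mM Na citrate pH 5.0. Deaths per group were recorded alongside maximum mean bodyweight loss.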

[10] = Toxicity in Crl:NU(NCr)-Foxn1 nu mouse xenografted with human Calu6 cells assessed as mortality at 50 mg/kg, ip qd administered for 3 consecutive days followed by 2 days of rest for 4 cycles; assay type: organism-based; conditions: in vivo, 48 h; in short: as §4
NCI-H522 = test: Antitumor activity against human NCI-H522 cells xenografted in Crl:NU(NCr)-Foxn1 nu mouse assessed as tumor growth inhibition at 40 mg/kg, ip qd administered for 3 consecutive days followed by 2 days of rest for 3 cycles relative to control; assay type: functional; conditions: 48 h, read-out: TGI; in short: as §1
NCI/ADR-RES [11] = test: Antiproliferative activity against taxane-resistant human NCI/ADR-RES cells after 72 hrs by CellTiter 96 aqueous nonradioactive cell proliferation assay; assay type: functional, cell-based; in short: as §2
[12] = Toxicity in Crl:NU(NCr)-Foxn1 nu mouse xenografted with human NCI-H69 cells assessed as maximum body weight loss at 60 mg/kg, ip dosed on day 1 followed by 4 days rest and subsequently dosed at 60 mg/kg, ip qd administered for 3 consecutive days followed by 2 days of rest for 2 cycles measured after 3 days post dose relative to control; assay type: organism-based; conditions: in vivo, 72 h; in short: as §1
Tubulin (Sus scrofa) = Tubulin (Sus scrofa) (UniProt P02554+P02550); test: Inhibition of pig tubulin polymerization at 10 uM measured at 1 min intervals for 60 mins; assay type: protein assay
Sequence of Tubulin (Sus scrofa) (P02550 whole entry, looked up): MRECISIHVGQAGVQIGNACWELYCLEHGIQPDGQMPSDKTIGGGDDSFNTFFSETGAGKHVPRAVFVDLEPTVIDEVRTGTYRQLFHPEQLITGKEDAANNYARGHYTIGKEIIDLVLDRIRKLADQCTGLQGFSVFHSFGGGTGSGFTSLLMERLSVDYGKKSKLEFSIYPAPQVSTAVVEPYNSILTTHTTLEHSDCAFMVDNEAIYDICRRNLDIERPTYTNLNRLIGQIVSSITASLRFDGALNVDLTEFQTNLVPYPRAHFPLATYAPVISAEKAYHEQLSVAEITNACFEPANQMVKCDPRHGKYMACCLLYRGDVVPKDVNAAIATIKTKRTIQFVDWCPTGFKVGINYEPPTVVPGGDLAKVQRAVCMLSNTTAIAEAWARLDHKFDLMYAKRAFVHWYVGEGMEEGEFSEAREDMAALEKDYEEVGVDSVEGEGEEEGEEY
Sequence of Tubulin (Sus scrofa) (P02554 whole entry, looked up): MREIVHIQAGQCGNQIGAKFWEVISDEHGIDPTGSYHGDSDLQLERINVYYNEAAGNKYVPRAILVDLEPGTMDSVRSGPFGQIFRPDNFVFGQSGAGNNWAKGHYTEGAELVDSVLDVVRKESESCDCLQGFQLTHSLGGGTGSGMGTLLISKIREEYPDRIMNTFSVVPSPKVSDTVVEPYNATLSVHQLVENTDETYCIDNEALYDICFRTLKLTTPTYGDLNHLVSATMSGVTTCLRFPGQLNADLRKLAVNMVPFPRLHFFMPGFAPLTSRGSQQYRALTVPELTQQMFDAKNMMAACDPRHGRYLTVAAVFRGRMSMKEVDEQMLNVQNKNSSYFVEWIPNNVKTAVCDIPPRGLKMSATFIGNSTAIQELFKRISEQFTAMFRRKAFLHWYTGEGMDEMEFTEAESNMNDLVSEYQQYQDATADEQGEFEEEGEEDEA
In short: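 Polymerization assay using porcine tubulin.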

[13] = Toxicity in Crl:NU(NCr)-Foxn1 nu mouse xenografted with human Calu6 cells assessed as mortality at 60 mg/kg, ip qd administered for 3 consecutive days followed by 2 days of rest for 4 cycles; assay type: organism-based; conditions: in vivo, 48 h; in short: as §4
[14] = Toxicity in Crl:NU(NCr)-Foxn1 nu mouse xenografted with human […] cells assessed as mortality at 60 mg/kg, ip qd administered for 3 consecutive days followed by 2 days of rest for 3 cycles; assay type: organism-based; conditions: in vivo, 48 h
In short: (§5)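 Female athymic nude mice bearing subcutaneous NCI-H522 xenografts started from tumor fragments kept by continuous in vivo passage. Mice were grouped once tumors reached about 75-200 mm3. Dosing was ip at 5-10 mL/kg in 22% ethanol, 38% PEG400, 40% 20 mM Na citrate pH 5.0. Deaths per group were recorded with maximum mean bodyweight loss.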

[15] = Toxicity in Crl:NU(NCr)-Foxn1 nu mouse xenografted with human […] cells assessed as mortality at 50 mg/kg, ip qd administered for 3 consecutive days followed by 2 days of rest for 3 cycles; assay type: organism-based; conditions: in vivo, 48 h; in short: as §5

With `C=CC[C@H]1C[C@]2([C@H](C)Cc3cc(O)c(OC)cc3F)OCOC2=CC1=O` the Activity [1] was 9%, the “Ratio IC50” value (NCI/ADR-RES [2]) was greater than 1000 and the IC50 (NCI-H460) was 0.015 µM. It also gave an IC50 (ACHN) of 0.012 µM, an Activity [3] of 3% and an Activity [4] of 9%. It also gave an Activity [5] of 8%, an inhibition in vivo at 50 mg/kg (Calu-6) of 76% and an IC50 (UO-31 [6]) of 0.007 µM. For the same compound, the Activity [7] was 7%, the “Ratio IC50” value (UO-31 [8]) was 34 and the inhibition in vivo at 30 mg/kg (LOX IMVI) was 63%. The IC50 (HCT-15) was 0.014 µM, the inhibition in vivo at 60 mg/kg (NCI-H69) was 77% and the Activity [9] was “Non-Toxic”. For the same compound, the Activity [10] was “Non-Toxic”, the inhibition in vivo at 40 mg/kg (NCI-H522) was 54% and the IC50 (NCI/ADR-RES [11]) was 0.009 µM. For the same compound, the Activity [12] was 6%, the inhibition (Tubulin (Sus scrofa)) was “Active” and the Activity [13] was “Non-Toxic”. The Activity [14] was “Non-Toxic” and the Activity [15] was “Non-Toxic”.
